Results taken from ChEMBL document CHEMBL3525906, “A comprehensive assessment of repaglinide metabolic pathways: impact of choice of in vitro system and relative enzyme contribution to in vitro clearance” (Drug Metab Dispos, 2012).
Each block holds one molecule with its values, some of them ahead of it.

What was measured:
[1] = Retention time of the compound by LC-MS/MS method; type: physicochemical
[2] = Ratio of human recombinant CYP3A4-mediated unbound intrinsic clearance to human recombinant CYP3A5-mediated unbound intrinsic clearance; type: ADME; settings: recombinant enzyme
[3] = Ratio of human recombinant CYP3A4-mediated unbound intrinsic clearance to human recombinant CYP2C8-mediated unbound intrinsic clearance; type: ADME; settings: recombinant enzyme
Homo sapiens [4] = organism: Homo sapiens; assay: Unbound intrinsic clearance in human hepatic S9 fraction assessed as gemfibrozil glucuronide-mediated inhibition of 2-despiperidyl-2-amino repaglinide intrinsic clearance at 0.5 to 150 uM by LC-MS/MS method
Cytochrome P450 3A4 = Cytochrome P450 3A4 (Homo sapiens, UniProt P08684); assay: Drug metabolism assessed as human recombinant CYP3A4-mediated metabolite formation at 0.5 to 150 uM by LC-MS/MS method; type: ADME; settings: recombinant enzyme
Chain of Cytochrome P450 3A4 (P08684 whole entry): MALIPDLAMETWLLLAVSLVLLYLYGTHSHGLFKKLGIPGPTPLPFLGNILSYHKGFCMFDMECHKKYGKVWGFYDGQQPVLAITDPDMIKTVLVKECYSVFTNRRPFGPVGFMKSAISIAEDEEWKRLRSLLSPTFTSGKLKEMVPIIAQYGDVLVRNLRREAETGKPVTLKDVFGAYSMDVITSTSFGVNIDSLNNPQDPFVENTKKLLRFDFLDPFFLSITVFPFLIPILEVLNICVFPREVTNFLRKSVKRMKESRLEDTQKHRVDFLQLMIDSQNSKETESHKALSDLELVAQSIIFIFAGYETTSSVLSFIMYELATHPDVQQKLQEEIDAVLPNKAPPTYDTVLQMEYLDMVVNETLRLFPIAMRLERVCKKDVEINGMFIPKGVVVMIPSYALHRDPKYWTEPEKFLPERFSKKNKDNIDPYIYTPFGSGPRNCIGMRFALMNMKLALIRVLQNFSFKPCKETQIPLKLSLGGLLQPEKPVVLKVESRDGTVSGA
How it was run: (§1)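 Recombinant P450 (CYP2C8 50, CYP3A4 30, CYP3A5 100; units not given) incubated 10 min at 37°C with repaglinide (8 concentrations, 0.5–150 μM) in 0.1 M phosphate pH 7.4, 10 mM MgCl2, NADPH-regenerating system (1 mM NADP+, isocitrate/isocitrate dehydrogenase). Quenched with ice-cold methanol plus indomethacin internal standard. M1, M2, M4 quantified by LC-MS/MS against authentic standards. Michaelis-Menten fit; mean ± SD, n=3.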

[5] = Unbound intrinsic clearance in human hepatic S9 fraction assessed as IC50 for disulfiram-mediated inhibition of 2-despiperidyl-2-(5-carboxypentylamine) repaglinide formation at 10, 25 and 50 uM by LC-MS/MS method
Cytochrome P450 2C8 = molecular target: T1, Cytochrome P450 2C8 (Homo sapiens, UniProt P10632); assay: Drug metabolism assessed as human recombinant CYP2C8-mediated metabolite formation at 0.5 to 150 uM by LC-MS/MS method; type: ADME; settings: recombinant enzyme; how it was run: as §1
T1 sequence (P10632 whole entry): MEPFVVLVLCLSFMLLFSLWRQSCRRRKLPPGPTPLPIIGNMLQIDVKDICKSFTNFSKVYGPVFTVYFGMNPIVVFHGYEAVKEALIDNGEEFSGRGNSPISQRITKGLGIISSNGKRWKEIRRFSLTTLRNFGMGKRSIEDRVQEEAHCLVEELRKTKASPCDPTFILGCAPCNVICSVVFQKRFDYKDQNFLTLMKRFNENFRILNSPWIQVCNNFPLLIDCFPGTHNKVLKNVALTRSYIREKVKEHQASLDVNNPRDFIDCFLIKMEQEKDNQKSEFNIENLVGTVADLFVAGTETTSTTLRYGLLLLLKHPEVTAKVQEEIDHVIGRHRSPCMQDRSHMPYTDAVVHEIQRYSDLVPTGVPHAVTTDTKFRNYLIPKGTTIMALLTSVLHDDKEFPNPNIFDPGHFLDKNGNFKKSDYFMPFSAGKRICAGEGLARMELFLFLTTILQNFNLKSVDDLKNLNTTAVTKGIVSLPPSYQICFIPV

[6] = Unbound intrinsic clearance in human hepatic S9 fraction assessed as 10 uM disulfiram-mediated inhibition of 2-despiperidyl-2-(5-carboxypentylamine) repaglinide formation at 0.5 to 150 uM by LC-MS/MS method; type: tissue-based, Liver; settings: s9, 150 µM
Cytochrome P450 3A5 = Cytochrome P450 3A5 (Homo sapiens, UniProt P20815); assay: Drug metabolism assessed as human recombinant CYP3A5-mediated metabolite formation at 0.5 to 150 uM by LC-MS/MS method; type: ADME; settings: recombinant enzyme; how it was run: as §1
[7] = Ratio of human recombinant CYP2C8-mediated unbound intrinsic clearance to human recombinant CYP3A5-mediated unbound intrinsic clearance; type: ADME; settings: recombinant enzyme
Homo sapiens [8] = organism: Homo sapiens; assay: Unbound intrinsic clearance in human hepatic S9 fraction assessed as ketoconazole-mediated inhibition of 3'-hydroxy repaglinide intrinsic clearance at 0.5 to 150 uM by LC-MS/MS method
[9] = Ratio of human recombinant CYP2C8-mediated unbound intrinsic clearance to human recombinant CYP3A4-mediated unbound intrinsic clearance; type: ADME; settings: recombinant enzyme
[10] = substrate: CCOc1cc(CC(=O)N[C@@H](CC(C)C)c2ccccc2N2CCCCC2)ccc1C(=O)O; assay: Activity of human recombinant CYP3A5 expressed in insect cells assessed as enzyme-mediated 3'-hydroxy repaglinide formation per picomole of protein at 0.5 to 150 uM by LC-MS/MS method; type: ADME; how it was run: as §1
[11] = substrate: CCOc1cc(CC(=O)N[C@@H](CC(C)C)c2ccccc2N2CCCCC2)ccc1C(=O)O; assay: Activity of human recombinant CYP3A5 expressed in insect cells assessed as enzyme-mediated 2-despiperidyl-2-amino repaglinide formation per picomole of protein at 0.5 to 150 uM by LC-MS/MS method; type: ADME; how it was run: as §1
[12] = substrate: CCOc1cc(CC(=O)N[C@@H](CC(C)C)c2ccccc2N2CCCCC2)ccc1C(=O)O; assay: Activity of human recombinant CYP3A5 expressed in insect cells assessed as enzyme-mediated 2-despiperidyl-2-amino repaglinide formation by LC-MS/MS method; type: ADME; how it was run: as §1
[13] = substrate: CCOc1cc(CC(=O)N[C@@H](CC(C)C)c2ccccc2N2CCCCC2)ccc1C(=O)O; assay: Activity of human recombinant CYP2C8 expressed in insect cells assessed as enzyme-mediated 3'-hydroxy repaglinide formation by LC-MS/MS method; type: ADME; how it was run: as §1
[14] = substrate: CCOc1cc(CC(=O)N[C@@H](CC(C)C)c2ccccc2N2CCCCC2)ccc1C(=O)O; assay: Activity of human recombinant CYP2C8 expressed in insect cells assessed as enzyme-mediated 3'-hydroxy repaglinide formation per picomole of protein at 0.5 to 150 uM by LC-MS/MS method; type: ADME; how it was run: as §1
[15] = substrate: CCOc1cc(CC(=O)N[C@@H](CC(C)C)c2ccccc2N2CCCCC2)ccc1C(=O)O; assay: Activity of human recombinant CYP2C8 expressed in insect cells assessed as enzyme-mediated 2-despiperidyl-2-amino repaglinide formation by LC-MS/MS method; type: ADME; how it was run: as §1
[16] = substrate: CCOc1cc(CC(=O)N[C@@H](CC(C)C)c2ccccc2N2CCCCC2)ccc1C(=O)O; assay: Activity of human recombinant CYP2C8 expressed in insect cells assessed as enzyme-mediated 2-despiperidyl-2-amino repaglinide formation per picomole of protein at 0.5 to 150 uM by LC-MS/MS method; type: ADME; how it was run: as §1

Retention_time [1]: 3 min
Molecule: COc1ccc2c(c1)c(CC(=O)O)c(C)n2C(=O)c1ccc(Cl)cc1 [INDOMETHACIN]

Drug metabolism (Cytochrome P450 3A4): < 1 nM
IC50 [5]: 1200 nM
Retention_time [1]: 2.8 min
Drug metabolism (Cytochrome P450 2C8): < 1 nM
inhibition (INH) [6]: 89%
Drug metabolism (Cytochrome P450 3A5): < 1 nM
Molecule: CCOc1cc(CC(=O)N[C@@H](CC(C)C)c2ccccc2NCCCCC(=O)O)ccc1C(=O)O

Retention_time [1]: 3.4 min
Molecule: CCOc1cc(CC(=O)N[C@@H](CC(C)C)c2ccccc2N2CCCCC2)ccc1C(=O)O[C@@H]1O[C@H](C(=O)O)[C@@H](O)[C@H](O)[C@H]1O

Ratio [7]: 360
inhibition (INH) (Homo sapiens [8]): < 30%
Ratio [9]: 35
Retention_time [1]: 2.9 min
Molecule: CCOc1cc(CC(=O)N[C@@H](CC(C)C)c2ccccc2N2CCCC(O)C2)ccc1C(=O)O (stereo partly drawn)

Second part, the molecule before the results:

Molecule: CCOc1cc(CC(=O)N[C@@H](CC(C)C)c2ccccc2N)ccc1C(=O)O
Ratio [2]: 85
Ratio [3]: 32
inhibition (INH) (Homo sapiens [4]): < 30%
Retention_time [1]: 2.7 min

B1: Cytochrome P450 3A5 (Homo sapiens) (protein)
chain: MDLIPNLAVETWLLLAVSLVLLYLYGTRTHGLFKRLGIPGPTPLPLLGNVLSYRQGLWKFDTECYKKYGKMWGTYEGQLPVLAITDPDVIRTVLVKECYSVFTNRRSLGPVGFMKSAISLAEDEEWKRIRSLLSPTFTSGKLKEMFPIIAQYGDVLVRNLRREAEKGKPVTLKDIFGAYSMDVITGTSFGVNIDSLNNPQDPFVESTKKFLKFGFLDPLFLSIILFPFLTPVFEALNVSLFPKDTINFLSKSVNRMKKSRLNDKQKHRLDFLQLMIDSQNSKETESHKALSDLELAAQSIIFIFAGYETTSSVLSFTLYELATHPDVQQKLQKEIDAVLPNKAPPTYDAVVQMEYLDMVVNETLRLFPVAIRLERTCKKDVEINGVFIPKGSMVVIPTYALHHDPKYWTEPEEFRPERFSKKKDSIDPYIYTPFGTGPRNCIGMRFALMNMKLALIRVLQNFSFKPCKETQIPLKLDTQGLLQPEKPIVLKVDSRDGTLSGE
kcat [10]: 0.000833 s⁻¹
kcat [11]: 0.00133 s⁻¹
Km [12]: 66 µM

B2: Cytochrome P450 2C8 (Homo sapiens) (protein)
chain: MEPFVVLVLCLSFMLLFSLWRQSCRRRKLPPGPTPLPIIGNMLQIDVKDICKSFTNFSKVYGPVFTVYFGMNPIVVFHGYEAVKEALIDNGEEFSGRGNSPISQRITKGLGIISSNGKRWKEIRRFSLTTLRNFGMGKRSIEDRVQEEAHCLVEELRKTKASPCDPTFILGCAPCNVICSVVFQKRFDYKDQNFLTLMKRFNENFRILNSPWIQVCNNFPLLIDCFPGTHNKVLKNVALTRSYIREKVKEHQASLDVNNPRDFIDCFLIKMEQEKDNQKSEFNIENLVGTVADLFVAGTETTSTTLRYGLLLLLKHPEVTAKVQEEIDHVIGRHRSPCMQDRSHMPYTDAVVHEIQRYSDLVPTGVPHAVTTDTKFRNYLIPKGTTIMALLTSVLHDDKEFPNPNIFDPGHFLDKNGNFKKSDYFMPFSAGKRICAGEGLARMELFLFLTTILQNFNLKSVDDLKNLNTTAVTKGIVSLPPSYQICFIPV
Km [13]: 5.7 µM
kcat [14]: 0.00583 s⁻¹
Km [15]: 25 µM
kcat [16]: 0.00133 s⁻¹
